Reference: ChEMBL document CHEMBL1126893, “Synthesis and CLOGP correlation of imidooxy anticonvulsants” (J Med Chem, 1993)

Legend:
Type in all cases: functional
Mus musculus [1] = assay: Time of peak effect of activity of compound was measured by both MES and sc Met test in mice
Outline: (§1)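 Phase II quantification in mice after ip dosing. ED50 (scMet or MES) measured at the time of peak effect. TD50 (rotorod neurologic deficit) measured at the time of peak neurologic deficit. Medians and 95% confidence limits by the Litchfield-Wilcoxon method. Protective index = TD50/ED50. Time of peak effect determined in the MES or scMet test.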

Mus musculus [2] = assay: Time of peak effect of toxicity of compound was measured by both MES and sc Met test in mice; outline: as §1
Mus musculus [3] = assay: Anticonvulsant activity was measured by rotarod toxicity test on mice at 30 min at the dose of 300 mg/kg; number of animals protected/number of animals tested 1/4
Mus musculus [4] = assay: Anticonvulsant activity was measured by rotarod toxicity test on mice at 4 h at the dose of 300 mg/kg; number of animals protected/number of animals tested 0/2
Mus musculus [5] = assay: Anticonvulsant activity was measured by subcutaneous pentylenetetrazole test on mice at 30 min at the dose of 300 mg/kg; number of animals protected/number of animals tested 1/1
Mus musculus [6] = assay: Effective dose was measured in mouse by maximal electroshock method by ip administration.; outline: as §1
Mus musculus [7] = assay: Effective dose was measured in mouse by subcutaneous pentylenetetrazole method by ip administration.; outline: as §1
Mus musculus [8] = assay: Anticonvulsant activity was measured by rotarod toxicity teston mice at 0.25 hr at the dose of 100 mg/kg; number of animals protected/number of animals tested 0/2
Mus musculus [9] = assay: Anticonvulsant activity was measured by rotarod toxicity test on mice at 1 hr at the dose of 100 mg/kg; number of animals protected/number of animals tested 0/2
Mus musculus [10] = assay: Elevation of threshold for electroshock induced seizures in mice was measured by ip administration after 0.5 hr at the dose of 100 mg/kg; No. of mice protected/no tested 1/12; details: route intraperitoneal
Mus musculus [11] = assay: Elevation of threshold for electroshock induced seizures in mice was measured by ip administration after 0.5 hr at the dose of 150 mg/kg; No. of mice protected/no tested 3/12; details: route intraperitoneal
Mus musculus [12] = assay: Elevation of threshold for electroshock induced seizures in mice was measured by ip administration after 0.5 hr at the dose of 200 mg/kg; No. of mice protected/no tested 5/12; details: route intraperitoneal
Mus musculus [13] = assay: Elevation of threshold for electroshock induced seizures in mice was measured by ip administration after 0.5 hr at the dose of 250 mg/kg; No. of mice protected/no tested 5/8; details: route intraperitoneal
Mus musculus [14] = organism: Mus musculus; assay: ED50 value of compound was expressed as dose protecting 50% of mice from tonic hind limb extension; details: Hindlimb
Outline: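 Maximal electroshock test in male CF1 mice (23-34 g). Compound given as a 0.5% methylcellulose suspension ip or po, with testing at 0.5 h after several doses. Endpoint is protection from tonic hind limb extension.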

Mus musculus [15] = assay: Anticonvulsant activity was measured by maximal electroshock test on mice at 30 min at the dose of 300 mg/kg; number of animals protected/number of animals tested 1/1
Mus musculus [16] = assay: Anticonvulsant activity was measured by maximal electroshock test on mice at 4 h at the dose of 300 mg/kg; number of animals protected/number of animals tested 1/1
Mus musculus [17] = assay: Anticonvulsant activity was measured by subcutaneous pentylenetetrazole test on mice at 4 hr at the dose of 300 mg/kg; number of animals protected/number of animals tested 1/1
Mus musculus [18] = organism: Mus musculus; assay: Protective index (TD50/ED50) value in MES test in mice
Mus musculus [19] = organism: Mus musculus; assay: Protective index (TD50/ED50) value in scMET test in mice; outline: as §1
Mus musculus [20] = assay: Anticonvulsant activity was measured by maximal electroshock test on mice at 0.25 hr at the dose of 100 mg/kg; number of animals protected/number of animals tested 0/2
Mus musculus [21] = assay: Anticonvulsant activity was measured by maximal electroshock test on mice at 0.25 hr at the dose of 50 mg/kg; number of animals protected/number of animals tested 0/4
Mus musculus [22] = assay: Anticonvulsant activity was measured by maximal electroshock test on mice at 0.50 hr at the dose of 50 mg/kg; number of animals protected/number of animals tested 0/4
Mus musculus [23] = assay: Anticonvulsant activity was measured by rotarod toxicity test on mice at 30 min at the dose of 300 mg/kg; number of animals protected/number of animals tested, 4/4
Mus musculus [24] = assay: Anticonvulsant activity was measured by rotarod toxicity test on mice at 4 hr at the dose of 100 mg/kg; number of animals protected/number of animals tested 0/4
Mus musculus [25] = assay: Anticonvulsant activity was measured by rotarod toxicity test on mice at 4 hr at the dose of 300 mg/kg; number of animals protected/number of animals tested, 2/2
Mus musculus [26] = assay: Anticonvulsant activity was measured by subcutaneous pentylenetetrazole test on mice at 30 min at the dose of 100 mg/kg; number of animals protected/number of animals tested, 0/1
Mus musculus [27] = assay: Anticonvulsant activity was measured by subcutaneous pentylenetetrazole test on mice at 30 min at the dose of 300 mg/kg; number of animals protected/number of animals tested, 1/1
Mus musculus [28] = assay: Anticonvulsant activity was measured by subcutaneous pentylenetetrazole test on mice at 4 hr at the dose of 100 mg/kg; number of animals protected/number of animals tested, 0/3
Mus musculus [29] = assay: Anticonvulsant activity was measured by rotarod toxicity test on mice at 2 hr at the dose of 50 mg/kg;number of animals protected/number of animals tested 0/4
Mus musculus [30] = assay: Anticonvulsant activity was measured by rotarod toxicity test on mice at 30 min at the dose of 100 mg/kg; number of animals protected/number of animals tested, 0/8
Mus musculus [31] = assay: Anticonvulsant activity was measured by rotarod toxicity teston mice at 0.25 hr at the dose of 50 mg/kg; number of animals protected/number of animals tested 0/4
Mus musculus [32] = assay: Anticonvulsant activity was measured by rotarod toxicity teston mice at 0.50 hr at the dose of 50 mg/kg; number of animals protected/number of animals tested 0/4
Mus musculus [33] = assay: Anticonvulsant activity was measured by rotarod toxicity test on mice at 1 hr at the dose of 50 mg/kg; number of animals protected/number of animals tested 0/4
Mus musculus [34] = assay: Anticonvulsant activity was measured by maximal electroshock test on mice at 30 min at the dose of 300 mg/kg; number of animals protected/number of animals tested, 1/1
Mus musculus [35] = assay: Anticonvulsant activity was measured by maximal electroshock test on mice at 30 min at the dose of 100 mg/kg; number of animals protected/number of animals tested, 2/3
Mus musculus [36] = assay: Anticonvulsant activity was measured by maximal electroshock test on mice at 4 hr at the dose of 300 mg/kg; number of animals protected/number of animals tested, 0/1
Mus musculus [37] = assay: Anticonvulsant activity was measured by rotarod toxicity test on mice at 4 hr at the dose of 50 mg/kg; number of animals protected/number of animals tested 0/4
Mus musculus [38] = assay: Anticonvulsant activity was measured by subcutaneous pentylenetetrazole test on mice at 0.50 hr at the dose of 50 mg/kg; number of animals protected/number of animals tested 0/4
Mus musculus [39] = assay: Anticonvulsant activity was measured by maximal electroshock test on mice at 4 hr at the dose of 100 mg/kg; number of animals protected/number of animals tested, 0/3
Mus musculus [40] = assay: Anticonvulsant activity was measured by maximal electroshock test on mice at 4 hr at the dose of 50 mg/kg; number of animals protected/number of animals tested 0/4
Mus musculus [41] = assay: Anticonvulsant activity was measured by subcutaneous pentylenetetrazole test on mice at 4 h at the dose of 300 mg/kg; number of animals protected/number of animals tested, 0/1
Mus musculus [42] = assay: Anticonvulsant activity was measured by maximal electroshock test on mice at 1 hr at the dose of 50 mg/kg; number of animals protected/number of animals tested 1/4
Mus musculus [43] = assay: Anticonvulsant activity was measured by maximal electroshock test on mice at 2 hr at the dose of 50 mg/kg; number of animals protected/number of animals tested 0/4

## CCC1(c2ccccc2)C(=O)NC(=O)NC1=O [PHENOBARBITAL]
Mus musculus [1]
  TPE: 1 toxicity
Mus musculus [2]
  TPE: 0.5

## O=C1CC2(CCCC2)C(=O)N1OCc1ccc(Cl)cc1Cl
Mus musculus [3]
  Ratio: 1
Mus musculus [4]
  Ratio: 0
Mus musculus [1]
  TPE: 1
Mus musculus [2]
  TPE: 0.5
Mus musculus [5]
  Ratio: 1
Mus musculus [6]
  ED50: 241 mg/kg
Mus musculus [7]
  ED50: 190 mg/kg
Mus musculus [8]
  Ratio: 0
Mus musculus [9]
  Ratio: 0
Mus musculus [10]
  Protection: 8.33%
Mus musculus [11]
  Protection: 25%
Mus musculus [12]
  Protection: 41.7%
Mus musculus [13]
  Protection: 62.5%
Mus musculus [14]
  ED50: 216 mg/kg
Mus musculus [15]
  Ratio: 1
Mus musculus [16]
  Ratio: 1
Mus musculus [17]
  Ratio: 1
Mus musculus [18]
  PI: 1.5
Mus musculus [19]
  PI: 1.9
Mus musculus [20]
  Ratio: 0

## O=C1CC2(CCCC2)C(=O)N1OCc1cccc(Cl)c1
Mus musculus [21]
  Ratio: 0
Mus musculus [22]
  Ratio: 0
Mus musculus [23]
  Ratio: 4
Mus musculus [24]
  Ratio: 0
Mus musculus [25]
  Ratio: 2
Mus musculus [26]
  Ratio: 0
Mus musculus [27]
  Ratio: 1
Mus musculus [28]
  Ratio: 0
Mus musculus [29]
  Ratio: 0
Mus musculus [30]
  Ratio: 0
Mus musculus [31]
  Ratio: 0
Mus musculus [32]
  Ratio: 0
Mus musculus [33]
  Ratio: 0
Mus musculus [34]
  Ratio: 1
Mus musculus [35]
  Ratio: 2
Mus musculus [36]
  Ratio: 0
Mus musculus [37]
  Ratio: 0
Mus musculus [38]
  Ratio: 0
Mus musculus [39]
  Ratio: 0
Mus musculus [40]
  Ratio: 0
Mus musculus [41]
  Ratio: 0
Mus musculus [42]
  Ratio: 1
Mus musculus [43]
  Ratio: 0
